Calls of active or inactive are those of the source. No cut-off for these calls is given here.
Columns and labels:
[1] = Drug concentration in 5XFAD mouse brain at 75 ppm administered as rodent chow starting from 1.5 months and measured after 5 months; type: ADME, tissue-based; settings: route po, time 3.5 months, read-out: Ct
Method in brief: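 WT or 5xFAD mice were fed PLX3397 in AIN-76A chow at 600 ppm or 75 ppm from 1.5 to 5 months of age. Terminal brain and plasma drug concentrations were determined at study end.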

Mus musculus [2] = experiment: Antialzheimer activity in 5XFAD mouse assessed as microglial elimination in thalamus by measuring reduction in Thio-S positive plaques at 1200 ppm administered as rodent chow for 14 weeks by Thio-S staining based confocal microscopic analysis; type: functional, organism-based; settings: route po
[3] = molecular target: Calcium/calmodulin-dependent protein kinase type II subunit delta (Homo sapiens, UniProt Q13557); experiment: Inhibition of CAMK2D (unknown origin)
Chain of Calcium/calmodulin-dependent protein kinase type II subunit delta (Q13557 whole entry): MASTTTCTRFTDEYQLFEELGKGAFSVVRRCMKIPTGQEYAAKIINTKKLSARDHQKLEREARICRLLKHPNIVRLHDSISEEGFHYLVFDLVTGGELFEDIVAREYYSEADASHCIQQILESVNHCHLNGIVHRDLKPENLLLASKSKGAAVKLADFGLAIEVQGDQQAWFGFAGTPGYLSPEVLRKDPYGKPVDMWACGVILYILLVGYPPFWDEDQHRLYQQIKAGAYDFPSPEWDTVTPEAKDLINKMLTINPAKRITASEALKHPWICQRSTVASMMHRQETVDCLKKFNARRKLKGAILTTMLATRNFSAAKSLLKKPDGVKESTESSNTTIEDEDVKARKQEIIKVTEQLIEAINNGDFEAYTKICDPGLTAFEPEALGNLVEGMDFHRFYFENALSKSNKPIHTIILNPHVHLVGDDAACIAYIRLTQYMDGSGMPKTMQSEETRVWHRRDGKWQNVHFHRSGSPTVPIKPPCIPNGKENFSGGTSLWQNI

[4] = molecular target: Rho-associated protein kinase 2 (Homo sapiens, UniProt O75116); experiment: Inhibition of ROCK2 (unknown origin)
Chain of Rho-associated protein kinase 2 (O75116 whole entry): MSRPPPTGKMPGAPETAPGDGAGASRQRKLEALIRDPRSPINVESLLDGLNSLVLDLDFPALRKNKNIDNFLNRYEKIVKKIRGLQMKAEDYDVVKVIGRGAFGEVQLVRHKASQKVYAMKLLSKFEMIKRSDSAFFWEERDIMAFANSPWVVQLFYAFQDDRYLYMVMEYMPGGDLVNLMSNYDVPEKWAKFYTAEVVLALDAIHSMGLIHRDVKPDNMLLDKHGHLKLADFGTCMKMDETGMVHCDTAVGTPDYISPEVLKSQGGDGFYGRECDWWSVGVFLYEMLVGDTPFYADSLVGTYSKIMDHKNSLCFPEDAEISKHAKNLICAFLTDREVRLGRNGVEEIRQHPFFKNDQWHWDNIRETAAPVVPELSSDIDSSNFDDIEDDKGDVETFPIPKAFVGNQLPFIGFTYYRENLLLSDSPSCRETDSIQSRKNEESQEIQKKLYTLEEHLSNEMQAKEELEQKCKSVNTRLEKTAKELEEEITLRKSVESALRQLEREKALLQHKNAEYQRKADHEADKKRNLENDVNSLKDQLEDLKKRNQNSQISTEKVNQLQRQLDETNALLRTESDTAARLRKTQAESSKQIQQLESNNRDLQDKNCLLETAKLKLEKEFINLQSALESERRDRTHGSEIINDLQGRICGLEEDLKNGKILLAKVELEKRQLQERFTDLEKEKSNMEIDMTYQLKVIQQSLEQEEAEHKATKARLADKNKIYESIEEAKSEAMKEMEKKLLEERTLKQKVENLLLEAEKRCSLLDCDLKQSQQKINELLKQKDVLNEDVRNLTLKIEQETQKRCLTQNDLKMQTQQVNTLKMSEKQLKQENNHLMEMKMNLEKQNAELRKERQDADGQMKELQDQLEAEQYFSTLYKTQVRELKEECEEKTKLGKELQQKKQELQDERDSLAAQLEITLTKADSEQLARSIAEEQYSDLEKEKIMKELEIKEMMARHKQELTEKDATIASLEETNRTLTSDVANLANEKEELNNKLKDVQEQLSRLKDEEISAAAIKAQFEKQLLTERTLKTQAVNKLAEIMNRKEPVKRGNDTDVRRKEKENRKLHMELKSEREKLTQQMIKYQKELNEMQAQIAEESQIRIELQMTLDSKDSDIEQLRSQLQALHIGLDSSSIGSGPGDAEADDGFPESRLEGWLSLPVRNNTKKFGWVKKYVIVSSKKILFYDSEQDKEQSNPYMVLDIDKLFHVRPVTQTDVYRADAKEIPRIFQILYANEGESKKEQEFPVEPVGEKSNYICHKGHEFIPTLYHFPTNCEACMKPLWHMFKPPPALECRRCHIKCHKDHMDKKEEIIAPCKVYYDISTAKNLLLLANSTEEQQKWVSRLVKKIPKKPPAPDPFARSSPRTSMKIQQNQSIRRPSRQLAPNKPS

Mus musculus [5] = experiment: Effect on APP processing pathway in wildtype mouse assessed as PS1 protein signal intensity in cortex at 1200 ppm administered as rodent starting from 1.5 months and measured after 7 months (reference value: 78.906 to 243.681 %); type: functional; settings: route po, time 5.5 months, 4015 h
[6] = Effect on Csf1r RPKM gene expression in wild type mouse thalamus at 1200 ppm administered as rodent chow starting from 1.5 months and measured after 7 months by RNA-Seq analysis (reference value: 19.596 to 21.371 RPKM); type: functional; settings: route po, time 5.5 months, 4015 h
Ephrin type-B receptor 4 = Ephrin type-B receptor 4 (Homo sapiens, UniProt P54760); experiment: Inhibition of EPHB4 (unknown origin)
Mus musculus [7] = experiment: Prevention of Nell2 gene downregulation in 5XFAD mouse hippocampus at 1200 ppm administered as rodent chow starting from 1.5 months and measured after 7 months by Nanostring analysis; type: functional, tissue-based; settings: route po, time 5.5 months
[8] = molecular target: MAP kinase-activated protein kinase 3 (Homo sapiens, UniProt Q16644); experiment: Inhibition of MAPKAPK3 (unknown origin)
Chain of MAP kinase-activated protein kinase 3 (Q16644 whole entry): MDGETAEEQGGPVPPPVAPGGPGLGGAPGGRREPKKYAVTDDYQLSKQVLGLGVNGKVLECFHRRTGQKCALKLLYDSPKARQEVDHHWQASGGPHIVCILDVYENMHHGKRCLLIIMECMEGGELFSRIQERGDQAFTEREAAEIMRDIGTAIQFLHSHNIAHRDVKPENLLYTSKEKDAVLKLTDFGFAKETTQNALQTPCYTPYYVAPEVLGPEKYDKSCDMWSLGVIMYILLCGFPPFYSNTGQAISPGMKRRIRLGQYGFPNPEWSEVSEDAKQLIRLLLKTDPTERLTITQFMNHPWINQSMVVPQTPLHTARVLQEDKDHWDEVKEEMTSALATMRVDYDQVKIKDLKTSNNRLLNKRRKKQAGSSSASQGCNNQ

[9] = Effect on Spi1 gene expression in 5XFAD mouse hippocampus at 1200 ppm administered as rodent chow starting from 1.5 months and measured after 7 months by RNA-Seq analysis (reference value: 2.582 to 3.674 RPKM); type: functional; settings: route po, time 5.5 months, 4015 h
[10] = molecular target: T1, Macrophage colony-stimulating factor 1 receptor (Mus musculus) (UniProt P09581); experiment: In vivo inhibition of CSF1R in wildtype mouse assessed as iron reactivity by measuring hemosiderin intensity of prussian blue staining in thalamus at 1200 ppm administered as rodent chow starting from 1.5 months and measured after 7 months by confocal microscopic analysis (reference value: 0.068 to 2.717 a.u.); type: functional; settings: route po, time 5.5 months
T1 sequence (whole entry): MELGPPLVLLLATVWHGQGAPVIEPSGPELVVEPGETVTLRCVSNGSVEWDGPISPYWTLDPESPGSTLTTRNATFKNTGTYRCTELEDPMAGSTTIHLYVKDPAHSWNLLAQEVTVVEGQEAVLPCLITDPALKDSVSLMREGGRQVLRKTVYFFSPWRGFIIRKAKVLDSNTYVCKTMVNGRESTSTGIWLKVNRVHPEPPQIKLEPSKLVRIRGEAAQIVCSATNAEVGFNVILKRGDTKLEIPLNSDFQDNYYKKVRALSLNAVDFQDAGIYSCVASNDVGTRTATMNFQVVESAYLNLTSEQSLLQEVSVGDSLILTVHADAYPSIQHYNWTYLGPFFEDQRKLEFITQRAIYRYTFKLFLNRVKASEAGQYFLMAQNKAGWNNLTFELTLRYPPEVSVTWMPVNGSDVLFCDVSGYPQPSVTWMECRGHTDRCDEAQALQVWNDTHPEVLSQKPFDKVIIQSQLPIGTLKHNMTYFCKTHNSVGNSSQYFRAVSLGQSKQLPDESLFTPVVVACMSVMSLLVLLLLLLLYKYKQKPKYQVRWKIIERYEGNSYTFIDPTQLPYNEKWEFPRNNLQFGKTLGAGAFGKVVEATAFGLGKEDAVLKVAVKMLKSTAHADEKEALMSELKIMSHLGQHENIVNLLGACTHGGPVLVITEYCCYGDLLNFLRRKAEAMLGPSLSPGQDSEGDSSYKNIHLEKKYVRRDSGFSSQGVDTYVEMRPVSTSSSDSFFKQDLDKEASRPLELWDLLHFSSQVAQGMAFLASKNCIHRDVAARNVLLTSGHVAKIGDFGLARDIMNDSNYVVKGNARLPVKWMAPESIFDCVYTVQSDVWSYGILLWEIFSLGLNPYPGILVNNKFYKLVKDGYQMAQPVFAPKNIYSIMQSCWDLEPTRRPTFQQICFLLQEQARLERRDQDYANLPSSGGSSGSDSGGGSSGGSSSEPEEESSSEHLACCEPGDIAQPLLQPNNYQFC
Method in brief: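 Wild-type or 5xFAD mice fed PLX5622 (1200 ppm) in AIN-76A chow from 1.5 months of age, examined in 4- and 7-month-old cohorts. Brain sections stained with a Prussian blue kit per kit instructions to detect iron deposits (microbleeds).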

[11] = Oral bioavailability in male rat at 45 mg/kg administered as single via gavage; type: ADME, organism-based; settings: in vivo
[12] = Effect on Clec7a gene expression in 5XFAD mouse thalamus at 1200 ppm administered as rodent chow starting from 1.5 months and measured after 7 months by RNA-Seq analysis (reference value: 3.412 to 4.381 RPKM); type: functional; settings: route po, time 5.5 months, 4015 h
Method in brief: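 WT and 5xFAD mice were treated with 1200 ppm PLX5622 chow or control chow from 1.5 to 7 months of age. Brains were microdissected into cortex, hippocampus and thalamus, and RNA was extracted from tissue powder. Whole-transcriptome RNA-Seq libraries were sequenced, with n = 4 per group per region (48 samples).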

[13] = Toxicity in wildtype mouse assessed as number of triads at 1200 ppm administered as rodent chow for 10 to 24 weeks by Y-maze test (reference value: 4 to 9); settings: in vivo, po, time 10-24 weeks
Mus musculus [14] = experiment: Antialzheimer activity in 5XFAD mouse assessed as average plaque volume in somatosensory cortex at 1200 ppm administered as rodent chow starting from 1.5 months and measured after 7 months by Thio-S staining based confocal microscopic analysis (reference value: 711.144 to 2878.724 microm3); type: functional; settings: route po, time 5.5 months, 4015 h
[15] = molecular target: Phosphatidylinositol 4,5-bisphosphate 3-kinase catalytic subunit gamma isoform (Homo sapiens, UniProt P48736); experiment: Inhibition of PIK3CG (unknown origin)
Chain of Phosphatidylinositol 4,5-bisphosphate 3-kinase catalytic subunit gamma isoform (P48736 whole entry, canonical isoform): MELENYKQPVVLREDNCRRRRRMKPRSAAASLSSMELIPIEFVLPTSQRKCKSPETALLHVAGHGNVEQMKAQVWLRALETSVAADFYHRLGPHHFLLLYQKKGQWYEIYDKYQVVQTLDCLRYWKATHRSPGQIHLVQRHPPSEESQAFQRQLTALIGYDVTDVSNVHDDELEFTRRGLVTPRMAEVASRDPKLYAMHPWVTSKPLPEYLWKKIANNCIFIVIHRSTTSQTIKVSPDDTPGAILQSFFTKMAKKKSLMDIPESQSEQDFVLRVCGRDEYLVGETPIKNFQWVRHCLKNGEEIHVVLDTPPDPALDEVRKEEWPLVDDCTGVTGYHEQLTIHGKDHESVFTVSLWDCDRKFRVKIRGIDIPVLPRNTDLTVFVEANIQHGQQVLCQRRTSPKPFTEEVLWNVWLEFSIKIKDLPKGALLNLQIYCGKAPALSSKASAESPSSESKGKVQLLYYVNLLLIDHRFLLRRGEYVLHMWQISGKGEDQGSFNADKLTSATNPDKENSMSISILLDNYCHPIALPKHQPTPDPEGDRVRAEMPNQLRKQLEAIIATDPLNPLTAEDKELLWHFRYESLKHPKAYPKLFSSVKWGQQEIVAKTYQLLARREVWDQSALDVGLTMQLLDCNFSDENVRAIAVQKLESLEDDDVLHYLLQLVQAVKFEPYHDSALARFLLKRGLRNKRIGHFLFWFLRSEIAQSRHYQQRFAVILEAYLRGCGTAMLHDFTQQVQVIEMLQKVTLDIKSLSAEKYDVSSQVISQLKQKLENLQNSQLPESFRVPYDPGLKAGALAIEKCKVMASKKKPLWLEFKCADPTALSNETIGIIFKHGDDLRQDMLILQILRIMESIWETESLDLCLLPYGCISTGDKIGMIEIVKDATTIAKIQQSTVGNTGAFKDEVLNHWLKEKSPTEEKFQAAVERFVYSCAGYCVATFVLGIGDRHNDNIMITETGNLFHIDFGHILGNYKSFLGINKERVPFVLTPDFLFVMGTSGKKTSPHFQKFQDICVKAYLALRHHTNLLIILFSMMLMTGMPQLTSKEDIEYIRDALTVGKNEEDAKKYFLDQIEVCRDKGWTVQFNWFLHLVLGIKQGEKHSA

[16] = Cmax in dog at 45 mg/kg, po administered as single dose via gavage; type: ADME, organism-based, Canis lupus familiaris; settings: in vivo
[17] = AUC (0 to infinity) in female rat at 45 mg/kg, po administered as single dose via gavage; type: ADME, organism-based; settings: in vivo
[18] = Effect on Gls gene expression in wildtype mouse hippocampus assessed as percent change in Reads Per kilo base per Million mapped reads at 1200 ppm administered as rodent chow starting from 1.5 months and measured after 7 months by RNA-Seq analysis (reference value: 89.231 to 109.618 %); type: functional; settings: route po, time 5.5 months, 4015 h
[19] = molecular target: Serine/threonine-protein kinase SIK2 (Homo sapiens, UniProt Q9H0K1); experiment: Inhibition of SNF1LK2 (unknown origin)
Chain of Serine/threonine-protein kinase SIK2 (Q9H0K1 whole entry): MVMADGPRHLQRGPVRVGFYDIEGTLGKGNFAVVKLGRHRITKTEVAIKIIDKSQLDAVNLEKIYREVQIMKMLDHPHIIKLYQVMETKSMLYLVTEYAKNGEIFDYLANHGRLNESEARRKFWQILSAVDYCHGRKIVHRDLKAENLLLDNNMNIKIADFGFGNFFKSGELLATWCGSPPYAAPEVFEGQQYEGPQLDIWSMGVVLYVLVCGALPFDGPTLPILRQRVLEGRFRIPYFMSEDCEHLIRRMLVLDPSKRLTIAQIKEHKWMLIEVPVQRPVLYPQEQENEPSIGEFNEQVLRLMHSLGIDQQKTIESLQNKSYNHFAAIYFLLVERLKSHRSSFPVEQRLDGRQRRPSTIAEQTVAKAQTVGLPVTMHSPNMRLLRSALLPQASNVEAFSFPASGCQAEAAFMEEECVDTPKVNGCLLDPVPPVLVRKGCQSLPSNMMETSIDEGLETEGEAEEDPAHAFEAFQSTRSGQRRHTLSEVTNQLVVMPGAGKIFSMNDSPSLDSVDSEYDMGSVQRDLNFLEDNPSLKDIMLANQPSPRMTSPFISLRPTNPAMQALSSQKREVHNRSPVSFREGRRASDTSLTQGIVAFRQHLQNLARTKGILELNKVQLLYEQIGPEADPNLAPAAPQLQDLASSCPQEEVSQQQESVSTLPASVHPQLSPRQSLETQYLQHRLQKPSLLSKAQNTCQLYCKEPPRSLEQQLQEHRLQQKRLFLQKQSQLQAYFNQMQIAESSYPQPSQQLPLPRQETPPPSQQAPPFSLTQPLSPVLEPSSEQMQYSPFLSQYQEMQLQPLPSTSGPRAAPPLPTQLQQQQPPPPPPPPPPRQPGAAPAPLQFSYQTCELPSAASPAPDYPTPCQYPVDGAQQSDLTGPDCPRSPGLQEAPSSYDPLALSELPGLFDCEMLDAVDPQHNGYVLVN

Molecule `FC(F)(F)c1ccc(CNc2ccc(Cc3c[nH]c4ncc(Cl)cc34)cn2)cn1` [PEXIDARTINIB] has a concentration at 2555 h [1] of 600 nM.

In the case of `COc1ncc(F)cc1CNc1ccc(Cc2c[nH]c3ncc(C)cc23)c(F)n1` [PLX-5622], the Activity (Mus musculus [2]) is reported as “inactive”, the IC50 [3] is reported as greater than 1 µM and the IC50 [4] is reported as greater than 1 µM. For the same molecule, the Activity (Mus musculus [5]) was 99.34%, the Activity [6] was 0.064 RPKM and the IC50 (Ephrin type-B receptor 4) was greater than 1 µM. The Activity (Mus musculus [7]) was “Active”, the IC50 [8] was greater than 1 µM and the Activity [9] was 0.292 RPKM. For the same molecule, the Flu intensity [10] was 0.086 a.u, the bioavailability [11] was 95% and the Activity [12] was 0 RPKM. For the same molecule, the Activity [13] was 3, the Activity (Mus musculus [14]) was 66.975 um3 and the IC50 [15] was greater than 1 µM. For the same molecule, the Cmax [16] was 3630 ng/mL, the AUC(0-inf) [17] was 181 µg·h/mL and the Activity [18] was 68.459%. The IC50 [19] was greater than 1 µM.

— ChEMBL document CHEMBL5649170, “Sustained microglial depletion with CSF1R inhibitor impairs parenchymal plaque development in an Alzheimer's disease model” (Nat Commun, 2019)
